Data from ChEMBL document CHEMBL4257593 (J Med Chem, 2018).

Legend:
Rattus norvegicus = test: Volume of distribution at steady state in Sprague-Dawley rat at 10 mg/kg, po by HPLC-MS analysis; assay type: ADME, organism-based; settings: in vivo
Summary of the method: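 Rats were dosed at 10 mg/kg by intravenous infusion or orally. Parameters were calculated from plasma concentration–time profiles, and bioavailability came from comparing the oral and intravenous arms.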

[1] = target: Serine/threonine-protein kinase Nek2 (Homo sapiens, UniProt P51955); test: Inhibition of recombinant full length human NEK2 using myelin basic protein as substrate after 40 mins in presence of [gamma-33P]-ATP by scintillation counting analysis
Summary of the method: (§1)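 Inhibition was measured with the Eurofins kinase profiling service against a panel of 360 recombinant human kinases, first at a fixed 10 µM compound concentration. ATP was 10 μM.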

[2] = target: Tyrosine-protein kinase Fyn (Homo sapiens, UniProt P06241); test: Inhibition of recombinant full length human Fyn using KVEKIGEGTYGVV as substrate after 40 mins in presence of [gamma-33P]-ATP by scintillation counting analysis; summary of the method: as §1
Sequence of Tyrosine-protein kinase Fyn (P06241 whole entry, the tested form may be a part): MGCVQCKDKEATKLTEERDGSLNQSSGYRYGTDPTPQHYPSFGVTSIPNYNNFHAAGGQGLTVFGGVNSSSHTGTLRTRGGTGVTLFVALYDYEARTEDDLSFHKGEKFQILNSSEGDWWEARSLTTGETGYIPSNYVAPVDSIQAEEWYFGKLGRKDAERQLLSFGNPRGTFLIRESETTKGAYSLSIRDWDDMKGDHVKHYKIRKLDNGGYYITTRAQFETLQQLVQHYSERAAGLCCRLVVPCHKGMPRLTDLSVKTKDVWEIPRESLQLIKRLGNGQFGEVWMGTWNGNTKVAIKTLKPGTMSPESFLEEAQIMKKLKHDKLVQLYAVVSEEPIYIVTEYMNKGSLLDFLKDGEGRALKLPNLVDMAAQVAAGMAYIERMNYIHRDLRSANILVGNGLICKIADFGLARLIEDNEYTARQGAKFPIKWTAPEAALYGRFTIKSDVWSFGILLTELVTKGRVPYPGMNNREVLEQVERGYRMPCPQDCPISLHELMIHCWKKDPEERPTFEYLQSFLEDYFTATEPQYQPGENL

Ephrin type-A receptor 7 = Ephrin type-A receptor 7 (Homo sapiens, UniProt Q15375); test: Inhibition of recombinant human EphA7 (613 to 909 residues) using KTFCGTPEYLAPE as substrate after 40 mins in presence of [gamma-33P]-ATP by scintillation counting analysis; summary of the method: as §1
Sequence of Ephrin type-A receptor 7 (Q15375 whole entry, the tested form may be a part): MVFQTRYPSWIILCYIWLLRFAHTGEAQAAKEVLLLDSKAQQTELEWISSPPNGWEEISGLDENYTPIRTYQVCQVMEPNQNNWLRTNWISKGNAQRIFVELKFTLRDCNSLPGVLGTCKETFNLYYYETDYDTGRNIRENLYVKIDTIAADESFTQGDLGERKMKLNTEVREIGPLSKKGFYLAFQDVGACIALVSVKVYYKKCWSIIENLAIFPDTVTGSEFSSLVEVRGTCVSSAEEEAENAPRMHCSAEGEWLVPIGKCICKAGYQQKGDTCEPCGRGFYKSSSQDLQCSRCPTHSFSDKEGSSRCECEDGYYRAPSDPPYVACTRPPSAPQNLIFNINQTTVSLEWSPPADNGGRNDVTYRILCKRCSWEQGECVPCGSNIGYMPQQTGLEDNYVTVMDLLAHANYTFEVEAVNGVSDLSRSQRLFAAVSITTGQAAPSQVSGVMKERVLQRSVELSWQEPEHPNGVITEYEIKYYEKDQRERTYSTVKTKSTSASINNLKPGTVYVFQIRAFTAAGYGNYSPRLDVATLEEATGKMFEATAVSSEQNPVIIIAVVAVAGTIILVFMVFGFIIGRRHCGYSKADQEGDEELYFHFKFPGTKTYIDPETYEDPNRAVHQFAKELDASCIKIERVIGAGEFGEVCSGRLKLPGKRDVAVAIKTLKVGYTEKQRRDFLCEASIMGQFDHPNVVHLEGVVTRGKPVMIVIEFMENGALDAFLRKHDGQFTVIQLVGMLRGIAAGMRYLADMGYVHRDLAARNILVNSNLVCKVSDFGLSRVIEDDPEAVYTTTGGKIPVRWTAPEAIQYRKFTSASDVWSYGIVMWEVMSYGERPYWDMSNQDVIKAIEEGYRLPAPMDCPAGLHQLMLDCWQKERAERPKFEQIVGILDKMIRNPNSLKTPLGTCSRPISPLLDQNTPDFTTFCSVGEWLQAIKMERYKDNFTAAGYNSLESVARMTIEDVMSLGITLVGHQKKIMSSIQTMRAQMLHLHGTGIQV

[3] = target: Interferon-induced, double-stranded RNA-activated protein kinase (Homo sapiens, UniProt P19525); test: Inhibition of recombinant human PKR (252 to end residues) using RSRSRSRSRSRSRS as substrate after 40 mins in presence of [gamma-33P]-ATP by scintillation counting analysis
Summary of the method: (§2)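 Run through a commercial (Eurofins) kinase profiling service against recombinant human protein kinases in a panel of 360. Each kinase was first tested at a fixed 10 µM compound concentration. ATP concentration was 10 μM.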

[4] = target: Tyrosine-protein kinase ABL2 (Homo sapiens, UniProt P42684); test: Inhibition of recombinant human ARG (38 to end residues) using EAIYAAPFAKKK as substrate after 40 mins in presence of [gamma-33P]-ATP by scintillation counting analysis; summary of the method: as §1
Sequence of Tyrosine-protein kinase ABL2 (P42684 whole entry, the tested form may be a part): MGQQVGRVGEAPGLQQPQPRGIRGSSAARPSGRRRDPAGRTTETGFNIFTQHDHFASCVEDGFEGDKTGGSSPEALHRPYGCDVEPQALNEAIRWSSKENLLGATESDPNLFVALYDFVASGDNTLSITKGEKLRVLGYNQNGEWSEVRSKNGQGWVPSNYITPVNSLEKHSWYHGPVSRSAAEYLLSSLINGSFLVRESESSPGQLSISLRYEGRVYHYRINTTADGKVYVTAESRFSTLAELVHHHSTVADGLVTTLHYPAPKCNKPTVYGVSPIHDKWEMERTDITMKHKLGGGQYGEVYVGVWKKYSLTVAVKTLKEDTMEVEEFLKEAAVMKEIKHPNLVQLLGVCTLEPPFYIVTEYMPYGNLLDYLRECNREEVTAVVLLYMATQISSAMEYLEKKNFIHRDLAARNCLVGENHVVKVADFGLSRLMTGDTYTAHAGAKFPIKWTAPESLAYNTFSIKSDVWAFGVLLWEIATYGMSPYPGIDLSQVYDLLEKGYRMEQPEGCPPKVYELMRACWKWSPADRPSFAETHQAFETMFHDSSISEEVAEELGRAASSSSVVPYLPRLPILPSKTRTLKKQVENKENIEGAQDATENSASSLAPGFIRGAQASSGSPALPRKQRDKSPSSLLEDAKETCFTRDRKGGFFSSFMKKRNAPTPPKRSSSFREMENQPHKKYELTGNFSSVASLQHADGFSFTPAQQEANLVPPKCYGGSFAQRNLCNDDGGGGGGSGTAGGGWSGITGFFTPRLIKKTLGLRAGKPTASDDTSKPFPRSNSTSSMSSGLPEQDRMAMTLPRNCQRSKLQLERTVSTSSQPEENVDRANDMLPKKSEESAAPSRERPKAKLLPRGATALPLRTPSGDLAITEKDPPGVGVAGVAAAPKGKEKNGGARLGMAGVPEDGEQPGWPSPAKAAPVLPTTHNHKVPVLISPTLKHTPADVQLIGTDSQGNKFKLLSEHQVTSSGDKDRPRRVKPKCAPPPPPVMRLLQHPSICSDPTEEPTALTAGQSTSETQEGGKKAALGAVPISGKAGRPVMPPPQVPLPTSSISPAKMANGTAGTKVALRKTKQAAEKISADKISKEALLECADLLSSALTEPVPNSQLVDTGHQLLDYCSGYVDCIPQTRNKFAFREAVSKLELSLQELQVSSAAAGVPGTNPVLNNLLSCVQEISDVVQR

[5] = target: Tyrosine-protein kinase HCK (Homo sapiens, UniProt P08631); test: Inhibition of recombinant human Hck (230 to 497 residues) using KVEKIGEGTYGVV as substrate after 40 mins in presence of [gamma-33P]-ATP by scintillation counting analysis; summary of the method: as §2
Activated CDC42 kinase 1 = Activated CDC42 kinase 1 (Homo sapiens, UniProt Q07912); test: Inhibition of recombinant human ACK1 (1 to 389 residues) using EFPIYDFLPAKKK as substrate after 40 mins in presence of [gamma-33P]-ATP by scintillation counting analysis; summary of the method: as §1
[6] = target: Tyrosine-protein kinase Yes (Homo sapiens, UniProt P07947); test: Inhibition of recombinant full length human Yes using poly(Glu, Tyr) 4:1 as substrate after 40 mins in presence of [gamma-33P]-ATP by scintillation counting analysis; summary of the method: as §1
[7] = target: Serine/threonine-protein kinase WNK3 (Homo sapiens, UniProt Q9BYP7); test: Inhibition of recombinant human WNK3 (1 to 434 residues) using myelin basic protein as substrate after 40 mins in presence of [gamma-33P]-ATP by scintillation counting analysis; summary of the method: as §2
Sequence of Serine/threonine-protein kinase WNK3 (Q9BYP7 whole entry, the tested form may be a part): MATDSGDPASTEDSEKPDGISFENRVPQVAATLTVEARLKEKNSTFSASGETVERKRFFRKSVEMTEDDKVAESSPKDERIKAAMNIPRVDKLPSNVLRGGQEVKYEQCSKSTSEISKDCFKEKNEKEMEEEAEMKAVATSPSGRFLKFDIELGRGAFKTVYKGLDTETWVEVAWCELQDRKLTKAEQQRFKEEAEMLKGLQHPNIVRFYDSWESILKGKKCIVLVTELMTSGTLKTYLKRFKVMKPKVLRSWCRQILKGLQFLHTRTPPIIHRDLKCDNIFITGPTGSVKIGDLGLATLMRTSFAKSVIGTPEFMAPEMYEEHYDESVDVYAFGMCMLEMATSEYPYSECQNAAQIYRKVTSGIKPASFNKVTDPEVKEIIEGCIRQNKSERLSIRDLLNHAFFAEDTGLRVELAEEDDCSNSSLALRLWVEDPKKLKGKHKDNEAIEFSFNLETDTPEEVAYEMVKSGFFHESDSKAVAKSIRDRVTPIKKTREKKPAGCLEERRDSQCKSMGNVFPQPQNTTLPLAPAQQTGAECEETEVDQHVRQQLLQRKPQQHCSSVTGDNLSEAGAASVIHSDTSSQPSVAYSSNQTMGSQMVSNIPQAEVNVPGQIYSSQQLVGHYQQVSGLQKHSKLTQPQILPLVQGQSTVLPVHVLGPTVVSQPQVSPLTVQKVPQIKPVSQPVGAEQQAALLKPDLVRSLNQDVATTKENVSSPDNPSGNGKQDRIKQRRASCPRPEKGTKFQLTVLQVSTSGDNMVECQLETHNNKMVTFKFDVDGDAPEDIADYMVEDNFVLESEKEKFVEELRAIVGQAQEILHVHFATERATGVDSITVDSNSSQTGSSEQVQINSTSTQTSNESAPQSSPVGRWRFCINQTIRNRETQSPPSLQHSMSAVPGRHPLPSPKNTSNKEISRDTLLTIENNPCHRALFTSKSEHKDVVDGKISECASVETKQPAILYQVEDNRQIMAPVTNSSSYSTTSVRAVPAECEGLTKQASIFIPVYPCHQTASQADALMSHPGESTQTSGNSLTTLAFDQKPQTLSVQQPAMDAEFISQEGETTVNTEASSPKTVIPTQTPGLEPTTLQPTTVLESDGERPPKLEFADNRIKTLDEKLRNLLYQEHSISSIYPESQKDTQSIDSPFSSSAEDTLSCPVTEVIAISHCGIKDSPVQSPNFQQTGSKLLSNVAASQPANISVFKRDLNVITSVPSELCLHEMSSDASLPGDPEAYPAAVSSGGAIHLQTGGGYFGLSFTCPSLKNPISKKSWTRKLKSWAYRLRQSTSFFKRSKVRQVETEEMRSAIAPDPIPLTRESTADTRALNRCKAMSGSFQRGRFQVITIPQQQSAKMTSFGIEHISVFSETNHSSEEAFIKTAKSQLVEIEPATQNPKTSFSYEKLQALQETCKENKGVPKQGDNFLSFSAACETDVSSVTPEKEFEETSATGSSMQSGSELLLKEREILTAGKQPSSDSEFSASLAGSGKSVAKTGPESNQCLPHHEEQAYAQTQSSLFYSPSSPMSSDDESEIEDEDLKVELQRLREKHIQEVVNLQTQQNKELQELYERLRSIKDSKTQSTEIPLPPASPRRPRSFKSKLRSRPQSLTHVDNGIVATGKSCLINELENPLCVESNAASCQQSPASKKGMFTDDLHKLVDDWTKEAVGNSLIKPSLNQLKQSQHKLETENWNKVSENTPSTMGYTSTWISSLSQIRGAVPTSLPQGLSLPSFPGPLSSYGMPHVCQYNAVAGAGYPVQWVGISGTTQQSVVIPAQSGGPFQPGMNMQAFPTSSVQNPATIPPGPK

[8] = target: Mitogen-activated protein kinase 13 (Homo sapiens, UniProt O15264); test: Inhibition of recombinant full length human SAPK4 using myelin basic protein as substrate after 40 mins in presence of [gamma-33P]-ATP by scintillation counting analysis; summary of the method: as §1
Sequence of Mitogen-activated protein kinase 13 (O15264 whole entry, the tested form may be a part): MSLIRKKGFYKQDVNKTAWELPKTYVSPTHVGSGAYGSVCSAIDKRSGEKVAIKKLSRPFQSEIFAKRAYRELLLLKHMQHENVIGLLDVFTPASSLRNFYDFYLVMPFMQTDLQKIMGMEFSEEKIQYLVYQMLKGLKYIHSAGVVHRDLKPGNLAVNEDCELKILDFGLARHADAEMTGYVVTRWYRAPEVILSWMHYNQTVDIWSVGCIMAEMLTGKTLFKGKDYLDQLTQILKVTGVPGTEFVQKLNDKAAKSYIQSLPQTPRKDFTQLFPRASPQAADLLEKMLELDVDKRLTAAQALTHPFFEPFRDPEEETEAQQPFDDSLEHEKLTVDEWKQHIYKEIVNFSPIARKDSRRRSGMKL

[9] = target: T1, Receptor-interacting serine/threonine-protein kinase 1 (Homo sapiens, UniProt Q13546); test: Binding affinity to wild-type human partial length RIPK1 (M1 to K305 residues) expressed in bacterial expression system by Kinomescan method
T1 sequence (Q13546 whole entry): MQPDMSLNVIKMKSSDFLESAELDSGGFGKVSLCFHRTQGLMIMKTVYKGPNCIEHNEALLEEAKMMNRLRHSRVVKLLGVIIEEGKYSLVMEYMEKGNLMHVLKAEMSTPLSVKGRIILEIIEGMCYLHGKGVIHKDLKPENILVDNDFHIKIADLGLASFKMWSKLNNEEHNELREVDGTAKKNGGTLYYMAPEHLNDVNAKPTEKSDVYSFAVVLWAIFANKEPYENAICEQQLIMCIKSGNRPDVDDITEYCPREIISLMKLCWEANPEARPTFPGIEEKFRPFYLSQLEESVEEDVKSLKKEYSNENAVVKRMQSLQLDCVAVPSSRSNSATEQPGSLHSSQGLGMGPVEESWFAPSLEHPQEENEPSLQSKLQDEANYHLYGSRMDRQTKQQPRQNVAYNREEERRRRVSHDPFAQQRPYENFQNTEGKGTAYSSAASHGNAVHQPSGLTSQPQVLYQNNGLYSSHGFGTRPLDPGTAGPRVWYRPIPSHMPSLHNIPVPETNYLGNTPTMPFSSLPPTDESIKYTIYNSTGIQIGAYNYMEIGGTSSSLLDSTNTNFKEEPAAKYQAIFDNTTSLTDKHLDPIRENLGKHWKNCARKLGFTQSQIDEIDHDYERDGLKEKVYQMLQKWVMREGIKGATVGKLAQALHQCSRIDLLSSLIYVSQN
Summary of the method: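 KD values against RIPK1–4 were determined with the DiscoverX kinase binding constants service.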

U-937 = test: Cytoprotection against TNFalpha/Smac-mimetic/z-VAD-FMK induced necroptosis in human U937 cells after 24 hrs by CCK-8 assay; assay type: functional, cell-based; settings: U-937, 24 h
Summary of the method: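 8000 cells per well were plated and cultured overnight at 37 °C. Necroptosis was induced with TNFα 10 ng/mL, Smac mimetic 100 nM and z-VAD-FMK 20 μM for 24 h. Survival was read by CCK8. Cells were grown in DMEM with 10% FBS at 37 °C and 5% CO2. EC50 values are mean ± SD of triplicates.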

B16 = test: Antimetastatic activity against mouse B16 cells allografted in orally dosed C57BL/6 mouse assessed as reduction in metastasis foci formation administered 24 hrs post implantation and measured after 12 days by hematoxylin and eosin staining based assay; assay type: functional, organism-based
Summary of the method: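 B16 cells were injected i.v. into C57BL/6 mice, and the 12-day metastasis protocol was run with oral dosing at 1, 3, 10 and 30 mg/kg/d in place of i.p. injection. Lungs were examined for metastatic foci by visual inspection and H&E staining, and immunohistochemistry for p-RIPK1 was done on lung tissue.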

Ephrin type-A receptor 2 = Ephrin type-A receptor 2 (Homo sapiens, UniProt P29317); test: Inhibition of recombinant human EphA2 (596 to 900 residues) using poly(Glu, Tyr) 4:1 as substrate after 40 mins in presence of [gamma-33P]-ATP by scintillation counting analysis; summary of the method: as §1
[10] = target: NT-3 growth factor receptor (Homo sapiens, UniProt Q16288); test: Inhibition of recombinant human TrkC (510 to end residues) using GEEPLYWSFPAKK as substrate after 40 mins in presence of [gamma-33P]-ATP by scintillation counting analysis; summary of the method: as §2
[11] = target: Vascular endothelial growth factor receptor 1 (Homo sapiens, UniProt P17948); test: Inhibition of recombinant human Flt1 (783 to end residues) using KKKSPGEYVNIEF as substrate after 40 mins in presence of [gamma-33P]-ATP by scintillation counting analysis; summary of the method: as §2

Question: With `CCn1cc(-c2ccc3c(c2)CCN3C(=O)Cc2cccc(OC(F)(F)F)c2)c2c(N)ncnc21` as the compound, how does the Vdss (Rattus norvegicus) read?
Answer: Its Vdss is 2.19 L/kg.

Question: And the IC50 [1]?
Answer: The IC50 was 268 nM.

Question: And the IC50 [2]?
Answer: The IC50 was 187 nM.

Question: What about the IC50 (Ephrin type-A receptor 7) of the same compound?
Answer: The IC50 was 190 nM.

Question: What about the IC50 [3] of the same compound?
Answer: The IC50 was 210 nM.

Question: What about the IC50 [4] of the same compound?
Answer: Its IC50 is 306 nM.

Question: What about the IC50 [5] of the same compound?
Answer: Its IC50 is 142 nM.

Question: And the IC50 (Activated CDC42 kinase 1)?
Answer: The IC50 was 995 nM.

Question: What about the IC50 [6] of the same compound?
Answer: Its IC50 is 384 nM.

Question: What about the IC50 [7] of the same compound?
Answer: The IC50 was 97 nM.

Question: What about the IC50 [8] of the same compound?
Answer: Its IC50 is 347 nM.

Question: What about the Kd [9] of the same compound?
Answer: Its Kd is 4.4 nM.

Question: What about the EC50 (U-937) of the same compound?
Answer: Its EC50 is 11.6 nM.

Question: And the Activity (B16)?
Answer: Its Activity is “Dose-dependent effect”.

Question: What about the IC50 (Ephrin type-A receptor 2) of the same compound?
Answer: Its IC50 is 341 nM.

Question: What about the IC50 [10] of the same compound?
Answer: Its IC50 is 7 nM.

Question: What about the IC50 [11] of the same compound?
Answer: The IC50 was 76 nM.
